Source: ChEMBL document CHEMBL2417481, “Regioselective synthesis of 6-substituted-2-amino-5-bromo-4(3H)-pyrimidinones and evaluation of their antiviral activity” (Eur J Med Chem, 2013)

Experiments:
Felid alphaherpesvirus 1 = experiment: Antiviral activity against Feline Herpes virus infected in cat CRFK cells assessed as inhibition of virus-induced cytopathic effect by MTS assay; format: functional, organism-based; settings: Felid alphaherpesvirus 1, CRFK
Cytomegalovirus [1] = experiment: Antiviral activity against Cytomegalovirus Davis infected in human HEL cells assessed as reduction in virus plaque formation; format: functional, organism-based; settings: Human betaherpesvirus 5, Davis
Summary of the method: (§1)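 Confluent HEL fibroblasts were inoculated with 100 PFU of CMV at graded compound concentrations. Plaques were counted once formation was complete in untreated infected controls.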

[2] = system: Respiratory syncytial virus; experiment: Antiviral activity against Respiratory syncytial virus Long infected in human HeLa cells assessed as reduction in virus-induced cytopathogenicity; format: functional, organism-based
Summary of the method: (§2)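 Confluent cell monolayers (Vero, HeLa, HEL or MDCK, as named in each line) were infected with 100 CCID50 of virus while exposed to a range of compound concentrations. Cytopathicity was scored once it was complete in untreated infected controls.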

Influenza B virus = experiment: Antiviral activity against Influenza B virus infected in MDCK cells assessed as reduction in virus-induced cytopathogenicity; format: functional, organism-based; summary of the method: as §2
Punta Toro virus = experiment: Antiviral activity against Punta Toro virus infected in african green monkey Vero cells assessed as reduction in virus-induced cytopathogenicity; format: functional, organism-based; summary of the method: as §2
[3] = system: Mammalian orthoreovirus 1; experiment: Antiviral activity against Reovirus-1 infected in african green monkey Vero cells assessed as reduction in virus-induced cytopathogenicity; format: functional, organism-based; settings: Mammalian orthoreovirus 1, Vero
Summary of the method: (§3)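 Confluent Vero monolayers in 96-well plates were inoculated with 100 CCID50 of virus together with varying compound concentrations. Cytopathicity was scored once it was complete in untreated virus-infected control cultures.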

Human alphaherpesvirus 1 [4] = experiment: Antiviral activity against Herpes simplex virus-1 KOS infected in human HEL cells assessed as reduction in virus-induced cytopathogenicity; format: functional, organism-based; settings: Human alphaherpesvirus 1, KOS; summary of the method: as §2
Human alphaherpesvirus 3 [5] = experiment: Antiviral activity against thymidine kinase negative Varicella-zoster virus 07-1 infected in human HEL cells assessed as reduction in the virus plaque formation; format: functional, organism-based; settings: Human alphaherpesvirus 3, 07-1, HEL
Summary of the method: (§4)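 Confluent HEL fibroblast cultures received 20 PFU of VZV together with varying compound concentrations. Plaque formation was read when it reached completion in untreated virus controls.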

[6] = Cytotoxicity against cat CRFK cells assessed as cell viability by MTS assay; format: cell-based, Felis catus
Human alphaherpesvirus 2 = experiment: Antiviral activity against Herpes simplex virus-2 G infected in human HEL cells assessed as reduction in virus-induced cytopathogenicity; format: functional, organism-based; settings: Human alphaherpesvirus 2, strain G; summary of the method: as §2
Influenza A virus [7] = experiment: Antiviral activity against Influenza A virus H1N1 infected in MDCK cells assessed as reduction in virus-induced cytopathogenicity; format: functional, organism-based; summary of the method: as §2
[8] = Cytotoxicity against human HeLa cells assessed as morphological changes; format: cell-based
Coxsackievirus B4 [9] = experiment: Antiviral activity against Coxsackievirus B4 infected in human HeLa cells assessed as reduction in virus-induced cytopathogenicity; format: functional, organism-based; settings: Enterovirus B; summary of the method: as §2
Cytomegalovirus [10] = experiment: Antiviral activity against Cytomegalovirus AD-169 infected in human HEL cells assessed as reduction in virus plaque formation; format: functional, organism-based; settings: Human betaherpesvirus 5, AD-169, HEL; summary of the method: as §1
[11] = system: Vesicular stomatitis virus; experiment: Antiviral activity against Vesicular stomatitis virus infected in human HeLa cells assessed as reduction in virus-induced cytopathogenicity; format: functional, organism-based; summary of the method: as §2
Feline coronavirus = experiment: Antiviral activity against Feline coronavirus infected in cat CRFK cells assessed as inhibition of virus-induced cytopathic effect by MTS assay; format: functional, organism-based; settings: Alphacoronavirus 1, CRFK
Human respirovirus 3 = experiment: Antiviral activity against Parainfluenza virus 3 infected in african green monkey Vero cells assessed as reduction in virus-induced cytopathogenicity; format: functional, organism-based; settings: Human respirovirus 3, Vero; summary of the method: as §3
Influenza A virus [12] = experiment: Antiviral activity against Influenza A virus […] infected in MDCK cells assessed as reduction in virus-induced cytopathogenicity; format: functional, organism-based; summary of the method: as §2
[13] = system: Vesicular stomatitis virus; experiment: Antiviral activity against Vesicular stomatitis virus infected in human HEL cells assessed as reduction in virus-induced cytopathogenicity; format: functional, organism-based; summary of the method: as §2
[14] = Cytotoxicity against african green monkey Vero cells assessed as morphological changes; format: cell-based; settings: chlorocebus sabaeus
[15] = Cytotoxicity against MDCK cells assessed as morphological changes; format: cell-based, Canis lupus familiaris; settings: dog
Sindbis virus = experiment: Antiviral activity against Sindbis virus infected in african green monkey Vero cells assessed as reduction in virus-induced cytopathogenicity; format: functional, organism-based; summary of the method: as §2
Human alphaherpesvirus 1 [16] = experiment: Antiviral activity against thymidine kinase negative […] Herpes simplex virus-1 KOS infected in human HEL cells assessed as reduction in virus-induced cytopathogenicity; format: functional, organism-based; settings: Human alphaherpesvirus 1, KOS; summary of the method: as §2
[17] = Cytotoxicity against human HEL cells assessed as morphological changes; format: cell-based
Coxsackievirus B4 [18] = experiment: Antiviral activity against Coxsackievirus B4 infected in african green monkey Vero cells assessed as reduction in virus-induced cytopathogenicity; format: functional, organism-based; settings: Enterovirus B; summary of the method: as §2
Human alphaherpesvirus 3 [19] = experiment: Antiviral activity against thymidine kinase positive Varicella-zoster virus OKA infected in human HEL cells assessed as reduction in virus plaque formation; format: functional, cell-based, Human herpesvirus 3 strain Oka vaccine; settings: Human alphaherpesvirus 3, OKA; summary of the method: as §4

Compound | EC50 (Felid alphaherpesvirus 1) | EC50 (Cytomegalovirus [1]) | EC50 [2] | EC50 (Influenza B virus) | EC50 (Punta Toro virus) | EC50 [3] | EC50 (Human alphaherpesvirus 1 [4]) | EC50 (Human alphaherpesvirus 3 [5]) | MCC [6] | EC50 (Human alphaherpesvirus 2) | EC50 (Influenza A virus [7]) | MCC [8] | EC50 (Coxsackievirus B4 [9]) | EC50 (Cytomegalovirus [10]) | EC50 [11] | EC50 (Feline coronavirus) | EC50 (Human respirovirus 3) | EC50 (Influenza A virus [12]) | EC50 [13] | MCC [14] | further results
Nc1nc(CC(O)c2ccccc2C(F)(F)F)c(Br)c(=O)[nH]1 (stereo not given) | > 100 µM | > 100 µM | > 100 µM | > 100 µM | > 100 µM | > 100 µM | > 100 µM | > 100 µM | > 100 µM | > 100 µM | > 100 µM | > 100 µM | > 100 µM | > 100 µM | > 100 µM | > 100 µM | > 100 µM | > 100 µM | > 100 µM | > 100 µM | MCC [15]: > 100 µM; EC50 (Sindbis virus): > 100 µM; EC50 (Human alphaherpesvirus 1 [16]): > 100 µM; MCC [17]: > 100 µM; EC50 (Coxsackievirus B4 [18]): > 100 µM; EC50 (Human alphaherpesvirus 3 [19]): > 100 µM
CCCc1nc(N)[nH]c(=O)c1Br | > 100 µM | > 100 µM | > 100 µM | > 100 µM | > 100 µM | > 100 µM | > 100 µM | > 100 µM | > 100 µM | > 100 µM | > 100 µM | > 100 µM | > 100 µM | > 100 µM | > 100 µM | > 100 µM | > 100 µM | > 100 µM | > 100 µM | > 100 µM | MCC [15]: > 100 µM; EC50 (Sindbis virus): > 100 µM; EC50 (Human alphaherpesvirus 1 [16]): > 100 µM; MCC [17]: > 100 µM; EC50 (Coxsackievirus B4 [18]): > 100 µM; EC50 (Human alphaherpesvirus 3 [19]): > 100 µM
COc1ccc(/C=C/c2nc(N)[nH]c(=O)c2Br)cc1OC | > 100 µM | > 100 µM | > 100 µM | > 20 µM | > 100 µM | > 100 µM | > 100 µM | > 100 µM | > 100 µM | > 100 µM | > 20 µM | > 100 µM | > 100 µM | > 100 µM | 45 µM | > 100 µM | > 100 µM | > 20 µM | > 100 µM | > 100 µM | MCC [15]: 100 µM; EC50 (Sindbis virus): > 100 µM; EC50 (Human alphaherpesvirus 1 [16]): > 100 µM; MCC [17]: > 100 µM; EC50 (Coxsackievirus B4 [18]): > 100 µM; EC50 (Human alphaherpesvirus 3 [19]): > 100 µM
CC(C)(O)Cc1nc(N)[nH]c(=O)c1Br | > 100 µM | > 100 µM | > 100 µM | > 100 µM | > 100 µM | > 100 µM | > 100 µM | 79.5 µM | > 100 µM | > 100 µM | > 100 µM | > 100 µM | > 100 µM | 100 µM | 45 µM | > 100 µM | > 100 µM | > 100 µM | > 100 µM | > 100 µM | MCC [15]: > 100 µM; EC50 (Sindbis virus): > 100 µM; EC50 (Human alphaherpesvirus 1 [16]): > 100 µM; MCC [17]: > 100 µM; EC50 (Coxsackievirus B4 [18]): > 100 µM; EC50 (Human alphaherpesvirus 3 [19]): 100 µM
Cc1cc(C)c(/C=C/c2nc(N)[nH]c(=O)c2Br)c(C)c1 | 1.5 µM | 8.9 µM | > 20 µM | > 20 µM | > 20 µM | > 20 µM | > 20 µM | 5.3 µM | 58 µM | > 20 µM | > 20 µM | 100 µM | > 20 µM | 11 µM | > 20 µM | > 20 µM | > 20 µM | > 20 µM | > 20 µM | 100 µM | MCC [15]: > 20 µM; EC50 (Sindbis virus): > 20 µM; EC50 (Human alphaherpesvirus 1 [16]): > 20 µM; MCC [17]: > 20 µM; EC50 (Coxsackievirus B4 [18]): > 20 µM; EC50 (Human alphaherpesvirus 3 [19]): 2.5 µM
